The results in this text go back to ChEMBL document CHEMBL1138626, “Synthesis and biological evaluation of reversible inhibitors of IdeS, a bacterial cysteine protease and virulence determinant” (Bioorg Med Chem, 2009).

This assay deals with Streptococcus pyogenes. Kind of assay: Inhibition of Streptococcus pyogenes IdeS assessed as blockade of enzyme-mediated degradation of human polyclonal immunoglobulin G by SDS-PAGE method. The procedure, abridged:
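IdeS expressed in E. coli and purified, diluted in PBS pH 7.4 (1 mg/mL), preincubated 30 min at room temperature in the dark with compound in DMSO (10 mg/mL stock, 100× excess). Human polyclonal IgG (1 mg/mL in PBS) then added, 1 h at 37 °C. Samples boiled in reducing SDS sample buffer (4% SDS, 5% 2-mercaptoethanol), cleavage read on 4–20% SDS–PAGE.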

Structures are written as SMILES. Calls of active or inactive are those of the source. No cut-off for these calls is given here.

Turning to `Cc1ccc(S(=O)(=O)N[C@H](CO)CCCCN)cc1`, the result was inactive.

As for `Cc1ccc(S(=O)(=O)N[C@@H](CCCCN)C(=O)CCl)cc1`, the outcome was Active.

In the case of `Cc1ccc(S(=O)(=O)N[C@@H](Cc2ccccc2)C(=O)CCl)cc1`, the result was Active.

Turning to `Cc1ccc(S(=O)(=O)N[C@H](CN=[N+]=[N-])Cc2ccccc2)cc1`, the result was Active.

In the case of `CCCC[C@@H](CN=[N+]=[N-])NS(=O)(=O)c1ccc(C)cc1`, the outcome was Active.

As to `CCCC[C@@H](CC=O)NS(=O)(=O)c1ccc(C)cc1`, the result was Active.

For the compound `Cc1ccc(S(=O)(=O)NC(CC=O)C(C)C)cc1` (single isomer, unassigned), the result was Active.

As for `Cc1ccc(S(=O)(=O)N[C@@H](CCCCNC(=O)OC(C)(C)C)CN=[N+]=[N-])cc1`, the outcome was inactive.

`Cc1ccc(S(=O)(=O)N[C@H](COS(=O)(=O)c2ccc(C)cc2)Cc2ccccc2)cc1`: the result was inactive.

Turning to `Cc1ccc(S(=O)(=O)N[C@H](CC=O)CCCCNC(=O)OC(C)(C)C)cc1`, the outcome was Active.

Regarding `Cc1ccc(S(=O)(=O)N[C@@H](CCCCN)CN=[N+]=[N-])cc1`, the outcome was inactive.

For `Cc1ccc(S(=O)(=O)N[C@@H](CCCCNC(=O)OC(C)(C)C)COS(=O)(=O)c2ccc(C)cc2)cc1`, the result was inactive.

Take `CCCC[C@@H](CC#N)NS(=O)(=O)c1ccc(C)cc1`: the outcome was Active.

Consider `Cc1ccc(S(=O)(=O)N[C@H](CO)Cc2ccccc2)cc1`, for which the outcome was inactive.

As for `Cc1ccc(S(=O)(=O)N[C@H](CC=O)Cc2ccccc2)cc1`, the outcome was Active.

Turning to `CCCC[C@@H](COS(=O)(=O)c1ccc(C)cc1)NS(=O)(=O)c1ccc(C)cc1`, the outcome was inactive.

Take `CCCC[C@@H](CO)NS(=O)(=O)c1ccc(C)cc1`: the result was inactive.

For the compound `Cc1ccc(S(=O)(=O)N[C@H](CO)CCCCNC(=O)OC(C)(C)C)cc1`, the outcome was inactive.

On to `Cc1ccc(S(=O)(=O)N[C@H](COS(=O)(=O)c2ccc(C)cc2)C(C)C)cc1`, for which the result was inactive.

On to `CCCC[C@H]1CN1S(=O)(=O)c1ccc(C)cc1` (stereo partly drawn), for which the result was inactive.

In the case of `Cc1ccc(S(=O)(=O)N[C@H](CN=[N+]=[N-])C(C)C)cc1`, the outcome was Active.

In the case of `Cc1ccc(S(=O)(=O)N[C@H](CO)C(C)C)cc1`, the result was inactive.

For `Cc1ccc(S(=O)(=O)N2C[C@@H]2C(C)C)cc1` (stereo partly drawn), the outcome was inactive.
